Holding throughout (type): cell-based, human
The test system of one test is T24. Nature of the test: MTT cytotoxicity assay, T24. Particulars: read-out: IC50 T24, cells treated for 24 h. Summed up:
(§1)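 Tumour lines and the normal liver line HL-7702 came from the Shanghai Cell Bank. Cells were cultured in RPMI 1640 or DMEM with 10% FBS and 1% streptomycin at 37 °C, 5% CO2. Cells were exposed to test compounds, and viability was read by MTT reduction to derive IC50. Cisplatin was run as reference control.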
In general terms: Tetrazolium dyes change colour on reduction, which living cells bring about.

A further test deals with NCI-H460. Nature of the test: MTT cytotoxicity assay, NCI-H460. The note with it: read-out: IC50 NCI-H460, cells treated for 24 h. Summed up:
as §1

The test system of another test is HL-7702. Nature of the test: MTT cytotoxicity assay, normal liver cell line HL-7702. Particulars: read-out: IC50 HL-7702, cells treated for 24 h. Summed up:
as §1

In the next test the test system is Hep-G2. As to the kind of experiment: MTT cytotoxicity assay, Hep-G2. Particulars: read-out: IC50 Hep-G2, cells treated for 24 h. Summed up: as §1

`N.N.[Cl][Pt][Cl]` [Cisplatin]: the IC50 – broadly, the point on the concentration scale where inhibition reaches its midpoint – with T24 turned out to be 22.9 ± 0.93 µM; with NCI-H460, 11.7 ± 2.26 µM; with HL-7702, 13.4 ± 1.56 µM; in the test with Hep-G2, 19.6 ± 1.39 µM.

The values are drawn from article PMC9049676 (RSC Advances, 2020).
